This is an account of results in ChEMBL document CHEMBL4390658, “Rational design of allosteric modulators of the aromatase enzyme: An unprecedented therapeutic strategy to fight breast cancer” (Eur J Med Chem, 2019).

The subject of data set [1] is MCF7. Description: Growth inhibition of human MCF7 cells incubated for 72 hrs by cell counting based method. Format: functional. The conditions noted are these: MCF7, 72 h. The procedure, abridged:
(§1)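 MCF-7 (ER+) and MDA-MB-231 (ER−) cells from ATCC, seeded at 50000 cells/well in triplicate. After 24 h, exposed for 72 h to graded concentrations, up to 200 µM. Cells trypsinized and counted electronically. Means of three independent experiments, each in triplicate, used for dose-response curves and GI50.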

The target in data set [2] is T1, Aromatase (Homo sapiens, UniProt P11511).
T1 sequence (P11511 whole entry): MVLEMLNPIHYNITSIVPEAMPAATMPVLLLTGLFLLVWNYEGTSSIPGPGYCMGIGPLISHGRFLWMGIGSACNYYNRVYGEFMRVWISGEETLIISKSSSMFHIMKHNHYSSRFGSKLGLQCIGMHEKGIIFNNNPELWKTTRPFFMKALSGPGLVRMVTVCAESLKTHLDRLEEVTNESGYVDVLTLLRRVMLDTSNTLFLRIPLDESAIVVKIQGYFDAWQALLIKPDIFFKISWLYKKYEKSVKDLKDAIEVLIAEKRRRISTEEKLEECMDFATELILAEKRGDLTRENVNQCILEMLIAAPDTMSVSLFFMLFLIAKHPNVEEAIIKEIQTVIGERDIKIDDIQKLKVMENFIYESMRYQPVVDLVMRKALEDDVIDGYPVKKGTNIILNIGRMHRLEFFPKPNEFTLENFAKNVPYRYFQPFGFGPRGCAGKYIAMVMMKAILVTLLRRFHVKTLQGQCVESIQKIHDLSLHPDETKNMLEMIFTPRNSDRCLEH
Description: Inhibition of recombinant human aromatase at 200 uM preincubated for 10 mins followed by substrate and beta-NADP+ addition and measured for 60 mins by fluorescence method. As to conditions: 1 h. Put shortly:
(§2)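 Single-concentration screen of recombinant human aromatase with an NADPH-generating system, at 100 and 200 µM inhibitor, DMSO ≤0.25% (v/v) final. Mix preincubated 10 min at 37°C, then fluorogenic substrate plus β-NADP+ added. Fluorescence read at 488/527 nm over 60 min. % inhibition taken from the RFU ratio of control to test, in triplicate.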

The target in data set [3] is T1, Aromatase. Description: Mixed type inhibition of recombinant human aromatase assessed as Vmax preincubated for 10 min followed by different substrate concentration and beta-NADP+ addition measured for 60 mins by fluorescence method based Michaelis-menten analysis (reference value: 93.3 +/- 1.3 /ms). As to conditions: 1 h.
Data set [4] deals with T1, Aromatase. Description: Inhibition of recombinant human aromatase preincubated for 10 mins followed by substrate and beta-NADP+ addition and measured for 60 mins by fluorescence method.
Data set [5] has as its target T1, Aromatase. Description: Inhibition of recombinant human aromatase at 100 uM preincubated for 10 mins followed by substrate and beta-NADP+ addition and measured for 60 mins by fluorescence method. As to conditions: 1 h. Put shortly:
as §2

The test system of data set [6] is MDA-MB-231. Description: Growth inhibition of human MDA-MB-231 cells incubated for 72 hrs by cell counting based method. Format: functional. As to conditions: MDA-MB-231, 72 h. The procedure, abridged: as §1
Data set [7] concerns the target T1, Aromatase. Description: Mixed type inhibition of recombinant human aromatase assessed as substrate Vmax preincubated for 10 mins followed by different substrate concentration and beta-NADP+ addition and measured for 60 mins by fluorescence method based Cornish-Bowden direct linear analysis (reference value: 91.5 /ms). The conditions noted are these: 1 h.
Data set [8] has as its target T1, Aromatase. Description: Inhibition of recombinant human aromatase at 1 uM preincubated for 10 mins followed by substrate and beta-NADP+ addition and measured for 60 mins by fluorescence method. The conditions noted are these: 1 h, read-out: INH.

Usually GI50 stands for the concentration at which growth is held to half of that of the control. Low values mean greater sensitivity of the cells, high ones lower sensitivity of the cells. One may read the IC50 as the point on the concentration scale where inhibition reaches its midpoint.

Some results are limits rather than exact numbers.

Regarding `COC(=O)c1ccc(NCC2=CC(=O)c3ccccc3C2=O)cc1`, the results for the GI50 in data set [1] and in data set [6] were 22.1 µM and 16.2 µM, respectively. The inhibition at 200 µM in data set [2] turned out to be 97%. Moreover, the figures for the Vmax in data set [3] and in data set [7] were 79.3 U/ms and 60.6 U/ms, respectively. The IC50 in data set [4] was 95.3 µM. Also, the inhibition at 100 µM in data set [5] came to 86%.

For `CC[C@H](Nc1cc(C)nc(Nc2cccc(O)c2)n1)c1nccs1`, the GI50 amounted to 21.3 µM in data set [1] and 58 µM in data set [6]. Moreover, the inhibition at 200 µM in data set [2] is 88%. In addition, the values for the Vmax in data set [3] and in data set [7] were 19.3 U/ms and 15.1 U/ms, respectively. For the same molecule, in data set [4], the IC50 came to 5.1 µM. In addition, the inhibition at 100 µM in data set [5] is 79%.

In the case of `O=C(NCc1cc[nH]c(=O)c1)c1ccc(COCC(F)(F)F)cc1`, in data set [2], the inhibition at 200 µM came to 3%. Further, the inhibition at 100 µM in data set [5] was found to be 3%.

Regarding `Cc1ccc(C(c2ccc(C)c(C)c2)C(O)C(O)C(O)C(O)CO)cc1C` (configuration not stated), in data set [2], the inhibition at 200 µM is 8%. The inhibition at 100 µM in data set [5] was 5%.

Turning to `O=C(CCc1ccc(O)c(Cl)c1)NCc1csc(=O)[nH]1`, the GI50 was 66.4 µM in data set [1] and more than 200 µM in data set [6]. Further, the inhibition at 200 µM in data set [2] was 69%. Moreover, the Vmax amounted to 85.2 U/ms in data set [3] and 78.7 U/ms in data set [7]. For the same molecule, the IC50 in data set [4] was found to be 21.7 µM. In addition, the inhibition at 100 µM in data set [5] was 53%.

For the molecule `COc1ccc([C@@H](O)CNC(=O)N[C@@H]2CCCCNC2=O)cc1`, in data set [2], the inhibition at 200 µM amounted to 19%. In data set [5], the inhibition at 100 µM stood at 4%.

On to `O=c1cc(CO)oc([C@H](Nc2ccccn2)c2ccccc2O)c1O`, for which, in data set [2], the inhibition at 200 µM turned out to be 3%. For the same molecule, in data set [5], the inhibition at 100 µM was 0%.

Turning to `O=C(C=Cc1ccc(O)c(O)c1)NCC(=O)NC(Cc1ccccc1)C(=O)O` (configuration not stated), the inhibition at 200 µM in data set [2] worked out at 13%. For the same molecule, the inhibition at 100 µM in data set [5] was found to be 10%.

As for `N[C@@H]1CCN(Cc2cc(O)c3cc(F)ccc3n2)C[C@H]1O`, the GI50 in data set [1] and in data set [6] was more than 200 µM in each case. Also, in data set [2], the inhibition at 200 µM came to 62%. The results for the Vmax in data set [3] and in data set [7] were 64.6 U/ms and 50.7 U/ms, respectively. Besides, the 50% inhibitory concentration (IC50) in data set [4] is 20.9 µM. Moreover, in data set [5], the inhibition at 100 µM amounted to 39%.

In the case of `C[C@@H](NC(=O)c1ccc(=O)[nH]c1)c1ccc2[nH]c(=O)[nH]c2c1`, the inhibition at 200 µM in data set [2] turned out to be 41%. Further, the inhibition at 100 µM in data set [5] worked out at 27%.

Regarding `CCSC(C(O)C(O)C(O)C(O)CO)n1cnc2c(S)ncnc21` (configuration not stated), the inhibition at 200 µM in data set [2] was determined as 12%. Further, in data set [5], the inhibition at 100 µM stood at 2%.

Take `CC[C@H](CO)N(Cc1ccccn1)C(=O)c1ccc(=O)[nH]c1`: the inhibition at 200 µM in data set [2] stood at 6%. The inhibition at 100 µM in data set [5] was 2%.

On to `NC(CCC(=O)O)C(=O)NC(Cc1c[nH]c2ccccc12)C(=O)O` (configuration not stated), for which, in data set [2], the inhibition at 200 µM was 3%. Further, the inhibition at 100 µM in data set [5] worked out at 4%.

On to `OCC(O)C(O)C(O)C(c1ccc(Cl)cc1)c1ccc(Cl)cc1` (configuration not stated), for which the inhibition at 200 µM in data set [2] was 10%. For the same molecule, in data set [5], the inhibition at 100 µM is 11%.

For `O=C1c2c(O)ccc(O)c2C(=O)c2c(NCCCO)ccc(NCCCO)c21`, the GI50 in data set [1] was 17.9 µM; in data set [6], 6.8 µM. Also, the inhibition at 200 µM in data set [2] was determined as 92%. For the same molecule, the Vmax in data set [3] amounted to 21.5 U/ms; in data set [7], 16.2 U/ms. Besides, the IC50 in data set [4] stood at 11 µM. Moreover, the inhibition at 100 µM in data set [5] is 83%.

In the case of `Nc1nc(O)cc(NC(=S)Nc2ccc(C(=O)O)cc2)n1`, the inhibition at 200 µM in data set [2] was 8%. Also, the inhibition at 100 µM in data set [5] was 8%.

Turning to `O=C1c2c(O)cc(O)cc2O[C@H](c2ccc(O)c(O)c2)[C@H]1O` [(+)-TAXIFOLIN], the inhibition at 200 µM in data set [2] is 56%. In data set [5], the inhibition at 100 µM was 46%.

For the molecule `CC/C(=C(\c1ccc(O)cc1)c1ccc(OCCNC)cc1)c1ccccc1` [ENDOXIFEN], the inhibition at 200 µM in data set [2] was determined as 58%. Also, the IC50 in data set [4] turned out to be 6.1 µM. In addition, the inhibition at 100 µM in data set [5] worked out at 11%.

`N#Cc1ccc(C(c2ccc(C#N)cc2)n2cncn2)cc1` [LETROZOLE]: the GI50 was 4.1 µM in data set [1] and more than 10 µM in data set [6]. Further, the inhibition at 1 µM in data set [8] came out at 91%.

Consider `CC(C)(C)NCC(O)COc1cccc2c1C[C@H](O)[C@H](O)C2` (some centres not stated) [NADOLOL], for which the inhibition at 200 µM in data set [2] came to 0%. Further, the inhibition at 100 µM in data set [5] was 0%.
